Assay results: ChEMBL document CHEMBL1156296, “Development of novel, highly potent inhibitors of V-RAF murine sarcoma viral oncogene homologue B1 (BRAF): increasing cellular potency through optimization of a distal heteroaromatic group” (J Med Chem, 2010)

Key:
[1] = Tmax in BALB/cAnNCrl mouse at 10 mg/kg, po; type: ADME, organism-based; design: dose 10 mg/kg, route oral; conditions: in vivo
Method in brief: (§1)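 Female BALB/cAnNCrl mice, at least 6 weeks old, dosed once by oral gavage at 10 mL/kg in DMSO/water 1:19 v/v. Blood was taken at six or eight time points from 15 min to 18 or 24 h, three mice per time point, by terminal cardiac puncture under halothane or isoflurane into heparinized syringes. Plasma was snap frozen and stored at -70 °C.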

[2] = Growth inhibition of human WM266.4 cells expressing BRAF V600E mutant after 5 days by SRB assay; type: functional; conditions: WM 266-4, 120 h
Liver microsomes = assay: Metabolic stability in human liver microsomes; type: ADME, Microsome
Method in brief: (§2)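 Phase I microsomal incubation of compound at 10 μM for 30 min, stopped with 3 volumes of methanol containing 500 nM roscovitine as internal standard. Parent and metabolites were measured by LC-MS, positive-ion electrospray, on a polar reversed-phase column.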

[3] = target: T1, Serine/threonine-protein kinase B-raf (Homo sapiens, UniProt P15056, V600E); assay: Inhibition of BRAF V600E mutant ERK phosphorylation in human WM266.4 cells; type: cell-based
T1 sequence (P15056 2-766 V600E limits assumed): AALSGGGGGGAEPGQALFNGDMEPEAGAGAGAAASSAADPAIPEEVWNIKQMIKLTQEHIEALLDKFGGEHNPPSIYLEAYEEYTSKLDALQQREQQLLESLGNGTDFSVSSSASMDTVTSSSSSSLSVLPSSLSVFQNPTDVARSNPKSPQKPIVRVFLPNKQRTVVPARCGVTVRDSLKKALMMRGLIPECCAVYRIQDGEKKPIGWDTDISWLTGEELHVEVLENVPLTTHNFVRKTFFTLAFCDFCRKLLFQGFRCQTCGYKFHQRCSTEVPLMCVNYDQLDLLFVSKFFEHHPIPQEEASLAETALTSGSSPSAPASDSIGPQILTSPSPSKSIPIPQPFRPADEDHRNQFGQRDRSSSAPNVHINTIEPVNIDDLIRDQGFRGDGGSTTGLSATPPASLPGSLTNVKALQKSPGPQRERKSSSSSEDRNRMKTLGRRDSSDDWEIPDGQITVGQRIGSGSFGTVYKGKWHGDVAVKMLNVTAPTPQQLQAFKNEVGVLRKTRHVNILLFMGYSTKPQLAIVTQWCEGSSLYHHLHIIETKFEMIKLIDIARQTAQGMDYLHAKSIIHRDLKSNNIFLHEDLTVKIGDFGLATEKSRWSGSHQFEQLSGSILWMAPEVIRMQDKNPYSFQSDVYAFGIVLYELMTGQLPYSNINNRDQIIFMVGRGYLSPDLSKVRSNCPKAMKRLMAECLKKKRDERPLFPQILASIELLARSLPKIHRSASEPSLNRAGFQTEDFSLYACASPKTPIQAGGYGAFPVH
Method in brief: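 WM266.4 melanoma cells, which carry mutant V600E BRAF, exposed to inhibitor for 6 h. ERK phosphorylation (pERK) measured and IC50 derived. Run in triplicate, with a few compounds measured once.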

[4] = Metabolic stability in mouse liver microsomes; type: ADME, Microsome; method in brief: as §2
[5] = Cmax in BALB/cAnNCrl mouse at 10 mg/kg, po; type: ADME, organism-based; design: dose 10 mg/kg, route oral; conditions: in vivo; method in brief: as §1
[6] = Oral bioavailability in BALB/cAnNCrl mouse at 10 mg/kg; type: ADME, organism-based; conditions: in vivo
Method in brief: (§3)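 Female BALB/cAnNCrl mice, at least 6 weeks old. The oral arm was gavage at 10 mL/kg in DMSO/water 1:19. The iv arm was 2 mg/kg (~4 μmol/kg) at 10 mL/kg in DMSO/Tween-20/water 10:1:89, sampled at seven or eight points from 5 min to 18 or 24 h. Three mice per time point, terminal cardiac blood, plasma.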

[7] = target: T1, Serine/threonine-protein kinase B-raf; assay: Inhibition of human BRAF V600E mutant expressed in baculovirus system
Method in brief: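 Isolated purified V600E BRAF kinase with a 45 min incubation. Enzyme inhibition measured and IC50 derived. Run in triplicate, with one compound measured once.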

[8] = Half life in BALB/cAnNCrl mouse at 10 mg/kg, po; type: ADME, organism-based; design: dose 10 mg/kg, route oral; conditions: in vivo; method in brief: as §1
[9] = Selectivity ratio of GI50 for human WM266.4 cells expressing BRAF V600E mutant to GI50 for human WM1361 cells
[10] = Growth inhibition of wild type human WM1361 cells after 5 days by SRB assay; conditions: WM1361, 120 h
[11] = Growth inhibition of human WM266.4 cells expressing BRAF V600E mutant after 96 hrs by SRB assay
[12] = Oral bioavailability in BALB/cAnNCrl mouse at 20 mg/kg; type: ADME, organism-based; conditions: in vivo; method in brief: as §3
[13] = Half life in BALB/cAnNCrl mouse at 20 mg/kg, po; type: ADME, organism-based; design: dose 20 mg/kg, route oral; conditions: in vivo; method in brief: as §1
[14] = Cmax in BALB/cAnNCrl mouse at 20 mg/kg, po; type: ADME, organism-based; design: dose 20 mg/kg, route oral; conditions: in vivo; method in brief: as §1
[15] = Tmax in BALB/cAnNCrl mouse at 20 mg/kg, po; type: ADME, organism-based; design: dose 20 mg/kg, route oral; conditions: in vivo; method in brief: as §1
[16] = Ratio of plasma concentration in Crl:CD1-Foxn1nu mouse to GI50 for human WM266.4 cells xenografted in Crl:CD1-Foxn1nu mouse; type: ADME; conditions: in vivo

SMILES | Tmax [1] [h] | GI50 [2] [µM] | Stability (Liver microsomes) [%] | IC50 [3] [µM] | Stability [4] [%] | Cmax [5] [µM] | bioavailability [6] [%] | IC50 [7] [µM] | half-life [8] [h] | fold change (FC) [9] | GI50 [10] [µM] | GI50 [11] [µM] | bioavailability [12] [%] | half-life [13] [h] | Cmax [14] [µM] | Tmax [15] [h] | Ratio [16]
Cc1ccc(-n2nc(C(C)(C)C)cc2NC(=O)Nc2ccc(Oc3ccnc4[nH]c(=O)n(C)c34)c3ccccc23)cc1 | 1 | 0.016 | < 30 | 0.026 | < 30 | 43.3 | 43 | 2.28 | 8.4 |  |  |  |  |  |  |  | 
CC(C)(C)c1cc(NC(=O)Nc2ccc(Oc3ccnc4[nH]c(=O)[nH]c34)cc2F)n(-c2ccccc2)n1 | 0.25 | 0.039 |  | 0.135 |  | 15 | 24 | 0.075 | 2.8 | 17 | 0.66 |  |  |  |  |  | 
CC(C)(C)c1cc(NC(=O)Nc2ccc(Oc3ccnc4[nH]c(=O)[nH]c34)cc2)n(-c2ccccc2)n1 |  | 0.39 |  | 0.62 |  |  |  | 0.094 |  | 8 | 3.2 |  |  |  |  |  | 
Cc1ccc(-n2nc(C(C)(C)C)cc2NC(=O)Nc2ccc(Oc3ccnc4[nH]c(=O)[nH]c34)cc2F)cc1 | 1.5 | 0.046 |  | 0.04 |  | 7.42 | 7 | 0.11 | 5.3 | 17 | 0.79 |  |  |  |  |  | 
Cc1ccc(-n2nc(C(C)(C)C)cc2NC(=O)Nc2ccc(Oc3ccnc4c3[nH]c(=O)n4C)cc2)cc1 |  |  |  | 0.036 |  |  |  | 3 |  |  |  | 0.052 |  |  |  |  | 
Cn1c(=O)[nH]c2nccc(Oc3ccc(NC(=O)Nc4cc(C(C)(C)C)nn4-c4ccccc4)c4ccccc34)c21 |  | 0.024 | < 30 | 0.019 | < 30 |  |  | 0.251 |  | 49 | 1.2 |  | 33 | 1.91 | 35.5 | 1.5 | 
Cc1ccc(-n2nc(C(C)(C)C)cc2NC(=O)Nc2ccc(Oc3ccnc4[nH]c(=O)[nH]c34)cc2)cc1 |  | 0.3 |  | 0.42 |  |  |  | 0.142 |  |  |  |  | 6.5 | 4 | 3.67 | 0.5 | 12
CNC(=O)c1cc(Oc2ccc(NC(=O)Nc3ccc(Cl)c(C(F)(F)F)c3)cc2)ccn1 [SORAFENIB] |  |  |  |  |  |  |  |  |  | 1 | 4.5 |  |  |  |  |  | 
Cc1ccc(-n2nc(C(C)(C)C)cc2NC(=O)Nc2ccc(Oc3ccnc4c3n(C)c(=O)n4C)cc2F)cc1 | 0.5 | 0.32 |  | 0.052 |  | 8.12 | 31 | 1.13 | 9.4 |  |  |  |  |  |  |  | 
